Assay results from ChEMBL document CHEMBL4689842, “EUbOPEN Chemogenomics Library wave 1” (2021).
Several values for one entry are separate records, joined by “and”; a condition that tells them apart may be missing. Equal values may be shown once.

Columns and labels:
[1] = test system: U2OS; assay: Multiplex assay against U2OS; assay type: toxicity, cell-based; settings: human
Outline: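 Values for tubulin, mitochondrial-mass and membrane-permeability phenotypes are per cents of cells with healthy nuclei. These cells were identified by CellPathfinder machine-learning gating of live cells that had been stained at seeding with Hoechst33342, BioTracker Green Microtubule Cytoskeleton Dye, MitoTracker Red and Annexin V Alexa Fluor 680 and imaged on a CQ1 microscope at 37°C and 5% CO2 after compound addition. The gating first set Hoechst high-intensity objects apart from normal cells, then split normal cells into healthy, pyknosed or fragmented nuclei, and pyknosed cells into mitotic or apoptotic.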

[2] = test system: Fibroblast; assay: Incucyte cell viability with human fibroblast; assay type: toxicity, cell-based; settings: 10 µM, compound concentration 10 uM; note: filed as whole numbers so only -1 and 0 and 1 occur
[3] = 12 h, 1 µM, compound concentration 1 uM, replicate 1
[4] = 12 h, 1 µM, compound concentration 1 uM, replicate 2
[5] = 12 h, 10 µM, compound concentration 10 uM, replicate 1
[6] = 12 h, 10 µM, compound concentration 10 uM, replicate 2
[7] = 24 h, 1 µM, compound concentration 1 uM, replicate 1
[8] = 24 h, 1 µM, compound concentration 1 uM, replicate 2
[9] = 24 h, 10 µM, compound concentration 10 uM, replicate 1
[10] = 24 h, 10 µM, compound concentration 10 uM, replicate 2
[11] = 48 h, 10 µM, compound concentration 10 uM, replicate 1
[12] = 48 h, 10 µM, compound concentration 10 uM, replicate 2

SMILES: CC(C)Oc1ccc(C(=O)N[C@H](CNC(=O)CN(C)C)Cc2ccc(-c3cn4cccc([C@H](C)O)c4n3)cc2)cc1Cl [GSK-923295A]
- Population Apoptotic (%) [1, 3]: 27%
- Population Fragmented Nuclei (%) [1, 3]: 9%
- Population Healthy Nuclei (%) [1, 3]: 75%
- Population Hoechst High Intensity Objects (%) [1, 3]: 1%
- Population Membrane Permeable-Phenotype (%) [1, 3]: 33%
- Population Mitochondria Different-Phenotype (%) [1, 3]: 23%
- Population Mitotic Cells (%) [1, 3]: 72%
- Population Normal (%) [1, 3]: 98%
- Population Pyknosed Nuclei (%) [1, 3]: 15%
- Population Tubulin-Different-Phenotype (%) [1, 3]: 14%
- Total Cell Count [1, 3]: 253
- Population Apoptotic (%) [1, 4]: 21%
- Population Fragmented Nuclei (%) [1, 4]: 11%
- Population Healthy Nuclei (%) [1, 4]: 66%
- Population Hoechst High Intensity Objects (%) [1, 4]: 11%
- Population Membrane Permeable-Phenotype (%) [1, 4]: 29%
- Population Mitotic Cells (%) [1, 4]: 78%
- Population Normal (%) [1, 4]: 88%
- Population Pyknosed Nuclei (%) [1, 4]: 22%
- Population Tubulin-Different-Phenotype (%) [1, 4]: 19%
- Total Cell Count [1, 4]: 153
- Population Apoptotic (%) [1, 5]: 48% and 53%
- Population Fragmented Nuclei (%) [1, 5]: 9% and 14%
- Population Healthy Nuclei (%) [1, 5]: 75% and 62%
- Population Hoechst High Intensity Objects (%) [1, 5]: 3% and 11%
- Population Membrane Permeable-Phenotype (%) [1, 5]: 31% and 19%
- Population Mitochondria Different-Phenotype (%) [1, 5]: 37% and 93%
- Population Mitotic Cells (%) [1, 5]: 51% and 46%
- Population Normal (%) [1, 5]: 96% and 88%
- Population Pyknosed Nuclei (%) [1, 5]: 15% and 23%
- Population Tubulin-Different-Phenotype (%) [1, 5]: 98% and 97%
- Total Cell Count [1, 5]: 146 and 119
- Population Apoptotic (%) [1, 6]: 30% and 33%
- Population Fragmented Nuclei (%) [1, 6]: 32%
- Population Healthy Nuclei (%) [1, 6]: 73% and 51%
- Population Hoechst High Intensity Objects (%) [1, 6]: 2%
- Population Membrane Permeable-Phenotype (%) [1, 6]: 30% and 56%
- Population Mitochondria Different-Phenotype (%) [1, 6]: 89% and 67%
- Population Mitotic Cells (%) [1, 6]: 69% and 66%
- Population Normal (%) [1, 6]: 97%
- Population Pyknosed Nuclei (%) [1, 6]: 17% and 16%
- Population Tubulin-Different-Phenotype (%) [1, 6]: 100%
- Total Cell Count [1, 6]: 76 and 116
- Population Apoptotic (%) [1, 7]: 24%
- Population Fragmented Nuclei (%) [1, 7]: 18%
- Population Healthy Nuclei (%) [1, 7]: 61%
- Population Hoechst High Intensity Objects (%) [1, 7]: 2%
- Population Membrane Permeable-Phenotype (%) [1, 7]: 28%
- Population Mitochondria Different-Phenotype (%) [1, 7]: 19%
- Population Mitotic Cells (%) [1, 7]: 75%
- Population Normal (%) [1, 7]: 97%
- Population Pyknosed Nuclei (%) [1, 7]: 19%
- Population Tubulin-Different-Phenotype (%) [1, 7]: 13%
- Total Cell Count [1, 7]: 249
- Population Apoptotic (%) [1, 8]: 29%
- Population Fragmented Nuclei (%) [1, 8]: 13%
- Population Healthy Nuclei (%) [1, 8]: 72%
- Population Hoechst High Intensity Objects (%) [1, 8]: 10%
- Population Membrane Permeable-Phenotype (%) [1, 8]: 19%
- Population Mitochondria Different-Phenotype (%) [1, 8]: 22%
- Population Mitotic Cells (%) [1, 8]: 70%
- Population Normal (%) [1, 8]: 89%
- Population Pyknosed Nuclei (%) [1, 8]: 14%
- Population Tubulin-Different-Phenotype (%) [1, 8]: 15%
- Total Cell Count [1, 8]: 136
- Population Apoptotic (%) [1, 9]: 78% and 72%
- Population Fragmented Nuclei (%) [1, 9]: 12% and 17%
- Population Healthy Nuclei (%) [1, 9]: 56% and 61%
- Population Hoechst High Intensity Objects (%) [1, 9]: 4% and 9%
- Population Membrane Permeable-Phenotype (%) [1, 9]: 45% and 40%
- Population Mitochondria Different-Phenotype (%) [1, 9]: 66% and 88%
- Population Mitotic Cells (%) [1, 9]: 21% and 27%
- Population Normal (%) [1, 9]: 95% and 90%
- Population Pyknosed Nuclei (%) [1, 9]: 31% and 20%
- Population Tubulin-Different-Phenotype (%) [1, 9]: 97%
- Total Cell Count [1, 9]: 171 and 128
- Population Apoptotic (%) [1, 10]: 60% and 35%
- Population Fragmented Nuclei (%) [1, 10]: 33% and 11%
- Population Healthy Nuclei (%) [1, 10]: 33% and 64%
- Population Hoechst High Intensity Objects (%) [1, 10]: 6% and 2%
- Population Membrane Permeable-Phenotype (%) [1, 10]: 64% and 53%
- Population Mitochondria Different-Phenotype (%) [1, 10]: 75% and 96%
- Population Mitotic Cells (%) [1, 10]: 39% and 65%
- Population Normal (%) [1, 10]: 93% and 97%
- Population Pyknosed Nuclei (%) [1, 10]: 33% and 24%
- Population Tubulin-Different-Phenotype (%) [1, 10]: 100%
- Total Cell Count [1, 10]: 133 and 72
- Population Apoptotic (%) [1, 11]: 66%
- Population Fragmented Nuclei (%) [1, 11]: 18%
- Population Healthy Nuclei (%) [1, 11]: 41%
- Population Hoechst High Intensity Objects (%) [1, 11]: 10%
- Population Membrane Permeable-Phenotype (%) [1, 11]: 49%
- Population Mitochondria Different-Phenotype (%) [1, 11]: 85%
- Population Mitotic Cells (%) [1, 11]: 33%
- Population Normal (%) [1, 11]: 89%
- Population Pyknosed Nuclei (%) [1, 11]: 40%
- Population Tubulin-Different-Phenotype (%) [1, 11]: 97%
- Total Cell Count [1, 11]: 133
- Population Apoptotic (%) [1, 12]: 73%
- Population Fragmented Nuclei (%) [1, 12]: 9%
- Population Healthy Nuclei (%) [1, 12]: 43%
- Population Hoechst High Intensity Objects (%) [1, 12]: 7%
- Population Membrane Permeable-Phenotype (%) [1, 12]: 81%
- Population Mitochondria Different-Phenotype (%) [1, 12]: 96%
- Population Mitotic Cells (%) [1, 12]: 26%
- Population Normal (%) [1, 12]: 92%
- Population Pyknosed Nuclei (%) [1, 12]: 46%
- Population Tubulin-Different-Phenotype (%) [1, 12]: 100%
- Total Cell Count [1, 12]: 86
- Growth Rate ([2]; 0 h, replicate number 1, timepoint 0 hours): 0
- Growth Rate ([2]; 0 h, replicate number 2, timepoint 0 hours): 1
- Growth Rate ([2]; 6 h, replicate number 1, timepoint 6 hours): 0
- Growth Rate ([2]; 12 h, replicate number 1, timepoint 12 hours): 0
- Growth Rate ([2]; 18 h, replicate number 1, timepoint 18 hours): 0
- Growth Rate ([2]; 24 h, replicate number 1, timepoint 24 hours): 0
